For series [1], the system named is Mus musculus. Put plainly: Antiinflammatory activity in Swiss albino mouse assessed as inhibition of carrageenan-induced paw edema at 100 mg/kg, po administered 60 mins before carrageenan challenge measured after 360 mins. Format: functional. Put shortly:
(§1)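 Mice fasted overnight, gavaged with suspension in 0.5% carboxymethyl cellulose or vehicle. 60 min later, 0.5 mg/25 µL carrageenan in 154 mM saline injected subplantar into right hind paw, saline into left. Right-minus-left footpad thickness by dial gauge every 90 min over 6 h; % inhibition versus control, mean ± SEM, two-tailed t-test. Indometacin reference.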

Series [2] deals with Mus musculus. Description: Antiinflammatory activity in Swiss albino mouse assessed as inhibition of carrageenan-induced paw edema at 100 mg/kg, po administered 60 mins before carrageenan challenge measured after 270 mins. Format: functional. Put shortly: as §1
Series [3] has as its system Mus musculus. Description: Antiinflammatory activity in Swiss albino mouse assessed as inhibition of carrageenan-induced paw edema at 100 mg/kg, po administered 60 mins before carrageenan challenge measured after 180 mins. Format: functional. Put shortly: as §1
Series [4] deals with Mus musculus. Description: Toxicity in Swiss albino mouse assessed as gastric ulceration at 100 mg/kg, po. Further details: dose 100 mg/kg, route oral. Format: organism-based, Stomach. The settings on record: in vivo. Put shortly: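 Mice fasted the day before (water allowed), given 100 mg/kg orally by gavage as suspension in 0.5% carboxymethyl cellulose; vehicle controls. Carrageenan paw oedema followed over 6 h. Immediately after last paw measurement, animals sacrificed under ether anaesthesia, stomachs removed and examined under dissecting microscope; stomach with one or more ulcers scored positive; expressed as ulcerated/total (n=6 per group).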

Series [5] concerns Mus musculus. Description: Analgesic activity in Swiss albino mouse assessed as p-benzoquinone-induced writhing at 100 mg/kg, po administered 60 mins before benzoquinone challenge. Format: functional. Put shortly: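 Mice fasted overnight with water allowed, dosed by gavage with suspension in 0.5% carboxymethyl cellulose; vehicle controls. 60 min later, i.p. 0.1 mL/10 g of 2.5% (v/v) p-benzoquinone in distilled water. Writhes counted individually for 15 min starting 5 min post-injection; % change from vehicle writhing controls, mean ± SEM, two-tailed t-test. Aspirin reference.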

The test system of series [6] is Mus musculus. Description: Antiinflammatory activity in Swiss albino mouse assessed as inhibition of carrageenan-induced paw edema at 100 mg/kg, po administered 60 mins before carrageenan challenge measured after 90 mins. Format: functional. Put shortly:
as §1

SMILES strings stand for the structures.

On to `CC(=O)c1sc2nc(S[C@@H]3O[C@H](CO)[C@@H](O)[C@@H]3O)n(N)c(=O)c2c1C`, for which the inhibition in vivo at 100 mg/kg turned out to be 35.6% in the series on Mus musculus [1]; 28.6% in the series on Mus musculus [2]; 29.8% in the series on Mus musculus [3]; 48.8% in the series with Mus musculus [5]; 28.5% with Mus musculus [6]. Moreover, the Activity result with Mus musculus [4] is on record as “Non-toxic”.
Take `CC(=O)c1sc2[nH]c(=S)n(N)c(=O)c2c1C`: the inhibition in vivo at 100 mg/kg was determined as 8.5% with Mus musculus [1]; 8.3% in the series with Mus musculus [2]; 7.8% in the series on Mus musculus [3]; 35.7% with Mus musculus [5]; 6.1% in the series on Mus musculus [6]. For the same compound, the Activity entry with Mus musculus [4] is “Non-toxic”.
Consider `CCOC(=O)c1sc2c(c1C)C(=O)N(N)C(S[C@@H]1O[C@H](CO)[C@@H](O)[C@H](O)[C@H]1O)N2` (stereo partly drawn), for which the inhibition in vivo at 100 mg/kg in the series with Mus musculus [1] is 34.4%; with Mus musculus [2] it was 33.9%; in the series on Mus musculus [3] it was 31.2%; with Mus musculus [5] it was 51%; in the series with Mus musculus [6] it was 29.7%.
As for `CCOC(=O)c1sc2nc(S[C@@H]3O[C@H](CO)[C@H](O)[C@H](O)[C@H]3O)n(N)c(=O)c2c1C`, in the series with Mus musculus [4], the Activity entry was “Non-toxic”.
As for `CC(=O)c1sc2c(c1C)C(=O)N(N)C(S[C@@H]1O[C@H](CO)[C@H](O)[C@H](O)[C@H]1O)N2` (stereo partly drawn), the inhibition in vivo at 100 mg/kg in the series on Mus musculus [1] was found to be 20.7%; with Mus musculus [2], 17.5%; in the series on Mus musculus [3], 16.6%; with Mus musculus [5] it was 35.7%; in the series on Mus musculus [6], 14.4%.
Consider `CC(=O)OC[C@H]1O[C@@H](Sc2nc3sc(C(C)=O)c(C)c3c(=O)n2N)[C@@H](OC(C)=O)[C@@H]1OC(C)=O`, for which the inhibition in vivo at 100 mg/kg came out at 35.6% in the series on Mus musculus [1]; 28.6% in the series with Mus musculus [2]; 29.8% in the series on Mus musculus [3]; 48.8% in the series on Mus musculus [5]; 28.5% with Mus musculus [6]. For the same compound, in the series with Mus musculus [4], the Activity entry is on record as “Non-toxic”.
In the case of `CCOC(=O)c1sc2nc(S[C@@H]3O[C@H](COC(C)=O)[C@@H](OC(C)=O)[C@H](OC(C)=O)[C@H]3OC(C)=O)n(N)c(=O)c2c1C`, the inhibition in vivo at 100 mg/kg in the series with Mus musculus [1] was 22.3%; in the series with Mus musculus [2], 20.3%; with Mus musculus [3], 14.7%; in the series on Mus musculus [5], 37.9%; with Mus musculus [6], 13.2%.
Consider `CC(=O)OC[C@H]1O[C@@H](Sc2nc3sc(C(C)=O)c(C)c3c(=O)n2N)[C@H](OC(C)=O)[C@@H](OC(C)=O)[C@@H]1OC(C)=O`, for which the inhibition in vivo at 100 mg/kg in the series on Mus musculus [1] came to 34.2%; in the series on Mus musculus [2], 29.9%; with Mus musculus [3], 23.9%; with Mus musculus [5] it was 45.4%; in the series with Mus musculus [6], 25.7%. For the same compound, the Activity entry in the series on Mus musculus [4] was “Non-toxic”.
Consider `CC(=O)OC[C@H]1O[C@@H](Sc2nc3sc(C(C)=O)c(C)c3c(=O)n2N)[C@H](OC(C)=O)[C@@H](OC(C)=O)[C@H]1OC(C)=O`, for which the inhibition in vivo at 100 mg/kg in the series on Mus musculus [1] amounted to 13.1%; in the series on Mus musculus [2], 10.5%; with Mus musculus [3] it was 7.8%; with Mus musculus [5] it was 13.8%; in the series with Mus musculus [6], 14.9%.
As to `CCOC(=O)c1sc2nc(S[C@@H]3O[C@H](CO)[C@@H](O)[C@@H]3O)n(N)c(=O)c2c1C`, the inhibition in vivo at 100 mg/kg with Mus musculus [1] came to 38.9%; in the series on Mus musculus [2], 35.9%; in the series with Mus musculus [3], 35.6%; in the series on Mus musculus [5], 53.3%; in the series on Mus musculus [6], 32.1%. For the same compound, the Activity entry in the series on Mus musculus [4] is reported as “Non-toxic”.
In the case of `CCOC(=O)c1sc2nc(S[C@@H]3O[C@H](COC(C)=O)[C@@H](OC(C)=O)[C@@H]3OC(C)=O)n(N)c(=O)c2c1C`, the inhibition in vivo at 100 mg/kg in the series on Mus musculus [1] stood at 38.9%; in the series with Mus musculus [2], 35.9%; with Mus musculus [3] it was 35.6%; in the series on Mus musculus [5], 53.3%; with Mus musculus [6], 32.1%. In addition, the Activity entry in the series with Mus musculus [4] is “Non-toxic”.
For the compound `CCOC(=O)c1sc2[nH]c(=S)n(N)c(=O)c2c1C`, the inhibition in vivo at 100 mg/kg with Mus musculus [1] is 8.5%; in the series on Mus musculus [2] it was 8.3%; in the series with Mus musculus [3], 6.1%; in the series on Mus musculus [5] it was 23.9%; in the series on Mus musculus [6], 1.2%. The Activity entry with Mus musculus [4] is listed as “Non-toxic”.
With `CC(=O)Oc1ccccc1C(=O)O` [ASPIRIN], the inhibition in vivo at 100 mg/kg in the series with Mus musculus [5] was determined as 51.9%.
Regarding `COc1ccc2c(c1)c(CC(=O)O)c(C)n2C(=O)c1ccc(Cl)cc1` [INDOMETHACIN], the inhibition in vivo at 100 mg/kg in the series on Mus musculus [1] is 42.7%; in the series with Mus musculus [2] it was 41.9%; in the series with Mus musculus [3], 30.6%; in the series on Mus musculus [6] it was 29.5%.

Source of the values: ChEMBL document CHEMBL1157044, “Synthesis, biological and medicinal significance of S-glycosido-thieno[2,3-d]-pyrimidines as new anti-inflammatory and analgesic agents” (Eur J Med Chem, 2010).
